According to ChEMBL document CHEMBL1764980, “Synthesis and biological evaluation of orally active prodrugs of indomethacin” (J Med Chem, 2011):

How the values were obtained:
[1] = Metabolic stability in rat plasma assessed as compound remaining at 5 mM after 60 mins by HPLC analysis; assay type: ADME, cell-free; conditions: read-out: Stability
[2] = Metabolic stability in rat liver microsomes assessed as compound remaining at 5 mM after 60 mins by HPLC analysis; assay type: ADME, Microsome; conditions: read-out: Stability
[3] = Aqueous solubility of the compound in 0.2 M hydrochloric acid buffer at pH 1 after 4 hrs by HPLC analysis; assay type: physicochemical
Outline: (§1)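 5 mg compound in 10 mL buffer, shaken at 400 rpm for 4 h at 40 °C. Then passed through a 0.20 μm membrane filter. Filtrate quantified by HPLC at 254 nm for both solubility and hydrolysis to parent. Detection limits estimated by HPLC.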

[4] = Partition coefficient, log P of the compound in 1-octanol-citric acid buffer at pH 3 by HPLC analysis; assay type: physicochemical
Outline: (§2)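 Shake-flask method at 25 °C. 1-octanol and aqueous buffer (0.2 M phosphate pH 7.4 or 0.1 M citric acid pH 3.0) pre-saturated with each other for 24 h. Compound shaken in 5 mL each phase for 60 min at 400 rpm, then centrifuged at 3500 rpm for 5 min. Both phases quantified by HPLC at 254 nm. log P = log(octanol/water concentration). Run in triplicate.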

Rattus norvegicus [5] = experiment: Gastrointestinal toxicity in Wistar rat assessed as appearance ulcer area of <1 mm diameter at 100 mg/kg, po administered as single dose after 6 hrs by Vernier caliper; assay type: organism-based; parameters: dose 100 mg/kg, route oral; conditions: in vivo
Outline: (§3)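 Male Wistar rats (150-200 g), n = 6 per group, fasted 18 h with water available. Single oral dose of 100 mg/kg. Killed under ether 6 h after dosing; stomach opened along the greater curvature, washed and examined. Lesion lengths measured by Vernier caliper and graded I (<1 mm), II (1-3 mm) or III (>3 mm). UI = 1×(I) + 2×(II) + 3×(III), averaged over six animals.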

[6] = Aqueous solubility of the compound in 0.2 M phosphate buffer at pH 7.4 after 4 hrs by HPLC analysis; assay type: physicochemical; outline: as §1
[7] = Chemical stability of the compound at 0.1 M phosphate buffer assessed as hydrolysis to parent compound at pH 5.2 after 4 hrs by HPLC analysis; assay type: physicochemical; conditions: pH 5.2, 4 h; outline: as §1
[8] = Partition coefficient, log P of the compound in n-octanol-phosphate buffer at pH 7.4 by HPLC analysis; assay type: physicochemical; outline: as §2
[9] = Chemical stability of the compound at 0.1 M boric acid buffer assessed as hydrolysis to parent compound at pH 9 after 4 hrs by HPLC analysis; assay type: physicochemical; conditions: pH 9, 4 h; outline: as §1
[10] = Chemical stability of the compound at 0.1 M citric acid buffer assessed as hydrolysis to parent compound at pH 3 after 4 hrs by HPLC analysis; assay type: physicochemical; conditions: pH 3, 4 h; outline: as §1
[11] = Chemical stability of the compound at 0.2 M hydrochloric acid buffer assessed as hydrolysis to parent compound at pH 1 after 4 hrs by HPLC analysis; assay type: physicochemical; conditions: pH 1, 4 h; outline: as §1
[12] = Metabolic stability in rat liver microsomes assessed as compound remaining at 5 mM after 30 mins by HPLC analysis; assay type: ADME, Microsome; conditions: read-out: Stability
[13] = Aqueous solubility of the compound in 0.1 M phosphate buffer at pH 5.2 after 4 hrs by HPLC analysis; assay type: physicochemical; outline: as §1
[14] = Aqueous solubility of the compound in 0.1 M citric acid buffer at pH 3 after 4 hrs by HPLC analysis; assay type: physicochemical; outline: as §1
[15] = Chemical stability of the compound at 0.2 M phosphate buffer assessed as hydrolysis to parent compound at pH 7.4 after 4 hrs by HPLC analysis; assay type: physicochemical; conditions: pH 7.4, 4 h; outline: as §1
Rattus norvegicus [16] = experiment: Gastrointestinal toxicity in Wistar rat assessed as ulcerogenic index at 100 mg/kg, po administered as single dose; assay type: organism-based; parameters: dose 100 mg/kg, route oral; conditions: in vivo; outline: as §3
Rattus norvegicus [17] = experiment: Antiinflammatory activity in Wistar rat assessed as inhibition of carrageenan-induced paw edema at 100 mg/kg, po administered 1 hr before carrageenan challenge measured after 3 hrs by plethysmograph relative to control; assay type: functional
Outline: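 Male Wistar rats (150-200 g). Carrageenan 1% (0.1 mL) injected subplantar into left paw under light ether anaesthesia; test compound 100 mg/kg po given 1 h before. Paw volume read by plethysmograph 3 h after carrageenan. % inhibition = (carrageenan − test)/(carrageenan − normal) × 100. Groups: normal control, carrageenan, carrageenan plus treatment.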

[18] = Aqueous solubility of the compound in 0.1 M boric acid buffer at pH 9 after 4 hrs by HPLC analysis; assay type: physicochemical; outline: as §1
Rattus norvegicus [19] = experiment: Gastrointestinal toxicity in Wistar rat assessed as appearance ulcer area of 1 to 3 mm diameter at 100 mg/kg, po administered as single dose after 6 hrs by Vernier caliper; assay type: organism-based; parameters: dose 100 mg/kg, route oral; conditions: in vivo; outline: as §3
Rattus norvegicus [20] = experiment: Gastrointestinal toxicity in Wistar rat assessed as appearance ulcer area of >3 mm diameter at 100 mg/kg, po administered as single dose after 6 hrs by Vernier caliper; assay type: organism-based; parameters: dose 100 mg/kg, route oral; conditions: in vivo; outline: as §3

Row | remaining at 1 h [1] [%] | remaining at 1 h [2] [%] | solubility at 4 h [3] [µg/mL] | logD [4] | solubility at 4 h [6] [µg/mL] | Stability [7] [µg/mL] | logD [8] | Stability [9] [µg/mL] | Stability [10] [µg/mL] | Stability [11] [µg/mL] | remaining at 0.5 h [12] [%] | solubility at 4 h [13] [µg/mL] | solubility at 4 h [14] [µg/mL] | Stability [15] [µg/mL] | solubility at 4 h [18] [µg/mL] | SMILES | Activity (Rattus norvegicus [5]) [%] | UI (Rattus norvegicus [16]) | inhibition in vivo at 100 mg/kg (Rattus norvegicus [17]) [%] | Activity (Rattus norvegicus [19]) [%] | Activity (Rattus norvegicus [20]) [%]
1 | 0 | 0 | < 0.111 | 4.2 | < 0.111 | 0.0197 | 3.5 | 0.369 | 0.0092 | 0.0103 | 1.14 | < 0.111 | < 0.111 | 0.0093 | < 0.111 | COc1ccc2c(c1)c(CC(=O)OCCOC(C)=O)c(C)n2C(=O)c1ccc(Cl)cc1 |  | 0 | 44.4 |  | 
2 | 97.1 | 80.2 |  | 4.2 |  |  |  |  |  |  | 90.3 |  |  |  |  | COc1ccc2c(c1)c(CC(=O)O)c(C)n2C(=O)c1ccc(Cl)cc1 [INDOMETHACIN] | 90.2 | 47 | 48.4 | 4.9 | 4.9

Further lines, the compound ahead of its results:

Row | SMILES | remaining at 1 h [1] [%] | remaining at 1 h [2] [%] | solubility at 4 h [3] [µg/mL] | logD [4] | solubility at 4 h [6] [µg/mL] | Stability [7] [µg/mL] | logD [8] | Stability [9] [µg/mL] | Stability [10] [µg/mL] | Stability [11] [µg/mL] | remaining at 0.5 h [12] [%] | solubility at 4 h [13] [µg/mL] | solubility at 4 h [14] [µg/mL] | Stability [15] [µg/mL] | solubility at 4 h [18] [µg/mL] | Activity (Rattus norvegicus [5]) [%] | UI (Rattus norvegicus [16]) | inhibition in vivo at 100 mg/kg (Rattus norvegicus [17]) [%] | Activity (Rattus norvegicus [19]) [%] | Activity (Rattus norvegicus [20]) [%]
3 | COc1ccc2c(c1)c(CC(=O)OCOC(=O)C(C)(C)C)c(C)n2C(=O)c1ccc(Cl)cc1 | 0 | 0 | < 0.084 | 4.6 | < 0.084 | 0.1525 | 4.7 | 2.187 | 0.0075 | 0.021 | 0 | < 0.084 | < 0.084 | 0.294 | < 0.084 | 100 | 19 | 48.4 |  | 
4 | COc1ccc2c(c1)c(CC(=O)OCOC(=O)OC(C)C)c(C)n2C(=O)c1ccc(Cl)cc1 |  |  | < 0.119 | 5.1 | < 0.119 | 0.01379 | 5 | 0.2461 | 0.00539 | 0.01 |  | < 0.119 | < 0.119 | 0.01332 | < 0.119 | 86.3 | 62 | 45.2 | 5.9 | 7.8
5 | COc1ccc2c(c1)c(CC(=O)OCc1oc(=O)oc1C)c(C)n2C(=O)c1ccc(Cl)cc1 |  |  | < 0.0638 | 4.5 | < 0.0638 | 0.0244 | 2.9 | 0.5106 | 0.0134 | 0.0191 |  | < 0.0638 | < 0.0638 | 0.0101 | < 0.0638 |  | 0 | 12.1 |  | 
